Where a chain is given by its changes, count along the chain named.
Columns and labels:
KDM4A N198A mutant = biological target: T1, KDM4A N198A mutant (Homo sapiens, UniProt O75164, N198A); test: MALDI demethylase assay, H3K9me3 substrate peptide, N198A mutant; format: biochemical
T1 sequence (O75164 1-1064 N198A): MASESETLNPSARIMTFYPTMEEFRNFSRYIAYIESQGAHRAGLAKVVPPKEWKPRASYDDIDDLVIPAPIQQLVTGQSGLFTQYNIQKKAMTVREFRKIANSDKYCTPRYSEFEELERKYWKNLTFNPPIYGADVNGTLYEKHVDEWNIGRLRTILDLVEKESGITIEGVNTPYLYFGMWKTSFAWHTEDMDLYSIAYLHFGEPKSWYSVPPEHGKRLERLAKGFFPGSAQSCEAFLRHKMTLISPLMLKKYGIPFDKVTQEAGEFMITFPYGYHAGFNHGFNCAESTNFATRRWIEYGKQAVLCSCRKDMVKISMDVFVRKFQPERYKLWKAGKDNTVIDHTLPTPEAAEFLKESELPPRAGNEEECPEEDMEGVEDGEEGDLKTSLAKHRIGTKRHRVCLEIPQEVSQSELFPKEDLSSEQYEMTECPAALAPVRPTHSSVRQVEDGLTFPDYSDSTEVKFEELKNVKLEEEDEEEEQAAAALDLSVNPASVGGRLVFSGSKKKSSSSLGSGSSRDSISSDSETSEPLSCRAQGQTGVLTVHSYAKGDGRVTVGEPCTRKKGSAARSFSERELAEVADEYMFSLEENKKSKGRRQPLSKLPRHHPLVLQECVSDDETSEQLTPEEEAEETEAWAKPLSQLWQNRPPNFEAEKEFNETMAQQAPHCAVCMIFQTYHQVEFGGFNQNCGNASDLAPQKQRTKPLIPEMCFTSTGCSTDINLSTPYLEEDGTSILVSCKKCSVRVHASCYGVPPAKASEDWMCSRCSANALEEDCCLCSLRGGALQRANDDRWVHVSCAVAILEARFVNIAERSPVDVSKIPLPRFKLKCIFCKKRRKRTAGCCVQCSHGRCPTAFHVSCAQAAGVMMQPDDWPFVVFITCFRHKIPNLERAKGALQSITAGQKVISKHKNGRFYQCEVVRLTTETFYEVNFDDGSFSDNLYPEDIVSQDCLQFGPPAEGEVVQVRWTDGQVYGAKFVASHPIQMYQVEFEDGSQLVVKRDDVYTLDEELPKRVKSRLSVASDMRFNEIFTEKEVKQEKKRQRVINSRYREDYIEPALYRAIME

KDM4A S288G mutant = biological target: T2, KDM4A S288G mutant (Homo sapiens, UniProt O75164, S288G); test: MALDI demethylase assay, H3K9me3 substrate peptide, S288G mutant; format: biochemical
T2 sequence (O75164 1-1064 S288G): T1 sequence (O75164 1-1064 N198A) with A198N, S288G
Summary of the method: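 KDM4A mutant demethylation of H3K9me3 peptide, read by MALDI-MS and expressed as % inhibition of demethylase activity, with wild type and the four active-site mutants run under the same conditions. The 2KG cofactor was cut from the 1 mM of the initial activity assay to 50 μM, about 3–4-fold above the enzymes' 2KG KM. KM came from an FDH/NAD+-coupled NADH fluorescence assay.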

2KG-dependent enzymes = conditions: broad-spectrum inhibitors of 2KG-dependent enzymes; cited from earlier work
[1] = scaffold test under the optimized assay conditions (50 μM 2KG), Figure S7
[2] = 100 μM compound, 50 μM 2KG, MALDI-MS

inhibition of demethylase activity (KDM4A N198A mutant; [1]) | inhibition of demethylase activity (KDM4A S288G mutant; [1]) | inhibition of demethylase activity (KDM4A N198A mutant; [2]) | inhibition of demethylase activity (KDM4A S288G mutant; [2]) | SMILES | IC50 (2KG-dependent enzymes)
inhibited | inhibited |  |  | O=C(O)c1ccc(O)c2ncccc12 [IOX1, 5-carboxy-8-hydroxyquinone] | micromolar range
inhibited | inhibited | significantly inhibited | significantly inhibited | O=C(O)CNC(=O)C(=O)O [compound 2, N-oxalylglycine] | micromolar range

— PMC6570502 (Chembiochem : a European journal of chemical biology, 2019)
